“Also recorded” adds a separate entry of the source. Ends that are not written are not given here.

The test system of one assay is PAR1. The experiment in a line: cell-based assays of antagonist dissociation from PAR1.
The next assay deals with platelets. The conditions noted are these: at 200 μM peptide; cited from earlier work.
The next assay deals with T1, human PAR1 (Homo sapiens, UniProt P25116).
T1 sequence (P25116 36-397): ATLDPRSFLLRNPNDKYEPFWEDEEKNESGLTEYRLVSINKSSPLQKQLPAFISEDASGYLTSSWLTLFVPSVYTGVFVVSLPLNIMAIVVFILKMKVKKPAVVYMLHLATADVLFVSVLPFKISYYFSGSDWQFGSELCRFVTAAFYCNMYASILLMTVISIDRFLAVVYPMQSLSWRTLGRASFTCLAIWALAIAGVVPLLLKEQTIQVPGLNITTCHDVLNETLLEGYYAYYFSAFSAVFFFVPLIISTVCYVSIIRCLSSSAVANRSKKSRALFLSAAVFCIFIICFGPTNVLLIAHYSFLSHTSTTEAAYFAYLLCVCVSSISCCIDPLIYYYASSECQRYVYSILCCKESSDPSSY
The format is binding. The conditions noted are these: PEG spacer carrying PAR1 N terminus with the SFLLRN ligand replaced.

Assay [1] has as its system PAR1 complexed with the antagonist vorapaxar. The format is binding, human. The conditions noted are these: vorapaxar-blocked versus free PAR1. In outline: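 Human PAR1 (residues Ala36–Tyr397) expressed in Sf9 cells via baculovirus and purified with 100 nM vorapaxar during lysis and solubilisation, then 1 μM through Ni-NTA, M1 and SEC. Reconstituted at 10 μM into DOPC/CHS liposomes, diluted 300-fold, adsorbed on mica. Cys-peptide ligand coupled to PEG-tipped cantilevers. Probed at 0.25 kHz, 30–50 nm amplitude, ~150 pN, ~27 °C. Free-energy landscape fitted from DFS plots.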

The target of assay [2] is T2, SFLLRN tethered ligand peptide (TRAP) (Homo sapiens, vorapaxar-bound PAR1).
T2 chain: SFLLRN
Description: FD-based AFM.

For assay [3], the target named is T3, SFLLRN tethered ligand peptide (TRAP) (Homo sapiens).
T3 chain: SFLLRN
The experiment in a line: FD-based AFM.

The target of the next assay is T4, SALLRN peptide (Homo sapiens).
T4 chain: SALLRN
The experiment in a line: FD-based AFM.

Another assay deals with T5, SFLLAN peptide (Homo sapiens).
T5 chain: SFLLAN
The experiment in a line: FD-based AFM.

Regarding `CCOC(=O)NC1CCC2C(C1)CC1C(=O)OC(C)C1C2CCc1ccc(-c2cccc(F)c2)cn1` (centres unmarked) [vorapaxar derivative], the “dissociation rate compared with that of vorapaxar” value in the assay with PAR1 was “much faster dissociation rate”. Take H-SALLRN [SALLRN]: in the assay on platelets, the “response in platelet aggregation assays” value was “no response”.

Turning to FLLNSR, the “specific interaction of the functionalized tip with PAR1 (control)” value on human PAR1 is on record as “did not interact specifically”. Turning to H-SFLLAN [SFLLAN], in assay [1], the “change of binding strength / affinity to PAR1 in the presence of vorapaxar” value is listed as “remained nearly unchanged; also recorded: no change in binding affinity”.

B1: PAR1 36-397 (protein)
chain: ATLDPRSFLLRNPNDKYEPFWEDEEKNESGLTEYRLVSINKSSPLQKQLPAFISEDASGYLTSSWLTLFVPSVYTGVFVVSLPLNIMAIVVFILKMKVKKPAVVYMLHLATADVLFVSVLPFKISYYFSGSDWQFGSELCRFVTAAFYCNMYASILLMTVISIDRFLAVVYPMQSLSWRTLGRASFTCLAIWALAIAGVVPLLLKEQTIQVPGLNITTCHDVLNETLLEGYYAYYFSAFSAVFFFVPLIISTVCYVSIIRCLSSSAVANRSKKSRALFLSAAVFCIFIICFGPTNVLLIAHYSFLSHTSTTEAAYFAYLLCVCVSSISCCIDPLIYYYASSECQRYVYSILCCKESSDPSSY
For B1, the dissociation constant Kd in assay [2] is about 40 µM; in assay [3], about 0.35 µM.

B2: PAR1 36-397 (protein)
chain: ATLDPRSALLRNPNDKYEPFWEDEEKNESGLTEYRLVSINKSSPLQKQLPAFISEDASGYLTSSWLTLFVPSVYTGVFVVSLPLNIMAIVVFILKMKVKKPAVVYMLHLATADVLFVSVLPFKISYYFSGSDWQFGSELCRFVTAAFYCNMYASILLMTVISIDRFLAVVYPMQSLSWRTLGRASFTCLAIWALAIAGVVPLLLKEQTIQVPGLNITTCHDVLNETLLEGYYAYYFSAFSAVFFFVPLIISTVCYVSIIRCLSSSAVANRSKKSRALFLSAAVFCIFIICFGPTNVLLIAHYSFLSHTSTTEAAYFAYLLCVCVSSISCCIDPLIYYYASSECQRYVYSILCCKESSDPSSY
B2 came in with an equilibrium dissociation constant (Kd) in the assay with SALLRN peptide of about 3500 µM.

B3: PAR1 36-397 (protein)
chain: ATLDPRSFLLANPNDKYEPFWEDEEKNESGLTEYRLVSINKSSPLQKQLPAFISEDASGYLTSSWLTLFVPSVYTGVFVVSLPLNIMAIVVFILKMKVKKPAVVYMLHLATADVLFVSVLPFKISYYFSGSDWQFGSELCRFVTAAFYCNMYASILLMTVISIDRFLAVVYPMQSLSWRTLGRASFTCLAIWALAIAGVVPLLLKEQTIQVPGLNITTCHDVLNETLLEGYYAYYFSAFSAVFFFVPLIISTVCYVSIIRCLSSSAVANRSKKSRALFLSAAVFCIFIICFGPTNVLLIAHYSFLSHTSTTEAAYFAYLLCVCVSSISCCIDPLIYYYASSECQRYVYSILCCKESSDPSSY
As for B3, in the assay with SFLLAN peptide, the Kd was about 30 µM.

The values are drawn from publication PMC5087271 (Nature methods, 2015).
